High-throughput results as filed in PubChem BioAssay.
V-ATPase pH – regulators of yeast V-ATPase proton transport. S. cerevisiae, pHLuorin cytosolic pH fluorescence. response, % at 10 µM. 350,000 tested, 0.37% active. AID 504577; in the data active = response mostly above about 7.3%, no sharp cut-off; inactive = mostly below about 5.4%; note: actives read high
Dynein transport – blocks dynein driven cargo transport along microtubules. 3617.4 mouse cells, GR-EGFP nuclear translocation imaging; test concentration mostly 20 µM; stimulated with dexamethasone, 1 µM; active compounds read low. z-score, hits read low. 220,000 tested, 0.47% active. AID 1381;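 active = plate z-score of nuclear minus cytoplasmic receptor signal below a set negative limit, without overly bright fluorescence or cell loss, cut at about -3.5 in these data, passing the limit was not always enough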;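 note: z-score of nuclear minus cytoplasmic ring GR-EGFP intensity difference per well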
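medium = tetracycline-free induction medium containing charcoal-stripped FBS | also added = 1.0 µM final dexamethasone stimulus | schedule = 48 h induction, 1 h compound, 30 min dex at 37 °C | technique = fixed, Hoechst-stained cells imaged at 10x for EGFP | measure = GR-EGFP nuclear translocation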
pCIP destab – p/CIP protein destabilization. decrease of EGFP signal, % at 10 µM. F442A p/CIP-EGFP cells, EGFP fluorescence, 16 h. Q05BA5. AID 1984. 290,000 tested, 0.01% active;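 active = EGFP signal decrease of at least 30% at 10 µM or well 3 SD below plate mean, unless failing retest; inactive = the rest, including hits failing retest or dose response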
Target sequence (Q05BA5 1-1403): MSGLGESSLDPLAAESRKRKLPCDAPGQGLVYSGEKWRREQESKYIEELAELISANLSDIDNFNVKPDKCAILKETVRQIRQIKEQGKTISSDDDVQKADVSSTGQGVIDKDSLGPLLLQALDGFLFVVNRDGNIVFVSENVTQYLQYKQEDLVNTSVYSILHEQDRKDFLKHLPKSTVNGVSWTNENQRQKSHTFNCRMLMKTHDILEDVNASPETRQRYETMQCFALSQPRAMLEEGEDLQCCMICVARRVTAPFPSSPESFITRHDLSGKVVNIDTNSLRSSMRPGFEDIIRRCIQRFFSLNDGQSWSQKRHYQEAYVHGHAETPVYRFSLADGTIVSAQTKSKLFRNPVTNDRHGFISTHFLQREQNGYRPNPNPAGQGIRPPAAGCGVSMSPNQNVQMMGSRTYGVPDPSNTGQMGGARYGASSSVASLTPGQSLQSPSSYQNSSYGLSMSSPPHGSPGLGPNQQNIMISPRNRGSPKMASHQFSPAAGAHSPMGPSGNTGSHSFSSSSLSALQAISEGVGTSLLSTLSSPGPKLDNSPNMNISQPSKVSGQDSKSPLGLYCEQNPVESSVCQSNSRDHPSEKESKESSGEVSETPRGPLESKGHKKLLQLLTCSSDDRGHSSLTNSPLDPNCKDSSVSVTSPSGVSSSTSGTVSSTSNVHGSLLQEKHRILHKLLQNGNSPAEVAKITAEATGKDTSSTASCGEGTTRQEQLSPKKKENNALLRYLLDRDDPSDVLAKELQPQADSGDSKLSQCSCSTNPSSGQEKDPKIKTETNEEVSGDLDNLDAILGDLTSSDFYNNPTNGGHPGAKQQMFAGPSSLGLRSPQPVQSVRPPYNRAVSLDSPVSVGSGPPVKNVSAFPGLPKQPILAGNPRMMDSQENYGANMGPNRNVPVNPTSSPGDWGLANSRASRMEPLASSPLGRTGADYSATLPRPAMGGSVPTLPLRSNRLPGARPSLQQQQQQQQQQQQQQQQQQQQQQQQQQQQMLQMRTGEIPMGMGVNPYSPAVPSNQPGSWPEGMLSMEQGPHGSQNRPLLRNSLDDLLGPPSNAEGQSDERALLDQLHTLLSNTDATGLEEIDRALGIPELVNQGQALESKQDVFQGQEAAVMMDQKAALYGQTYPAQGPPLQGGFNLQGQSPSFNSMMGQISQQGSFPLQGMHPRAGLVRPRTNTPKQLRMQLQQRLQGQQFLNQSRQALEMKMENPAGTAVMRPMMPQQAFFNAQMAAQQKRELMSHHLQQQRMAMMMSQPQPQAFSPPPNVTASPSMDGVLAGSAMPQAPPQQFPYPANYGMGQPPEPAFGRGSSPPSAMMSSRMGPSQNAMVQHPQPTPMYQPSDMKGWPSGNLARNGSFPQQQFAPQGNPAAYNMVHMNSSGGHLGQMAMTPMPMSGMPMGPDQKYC
ABCB6 inh MLPCN – blocks the human ABCB6 transporter; Q9NP58; K562-ABCB6 porphyrin accumulation, flow cytometry, 1 h; active compounds read low; fluorescence ratio to DMSO, % at 10 µM; 360,000 tested, 0.19% active;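 active = fluorescence ratio to DMSO below 75%, the collection mean minus 3 SD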;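 note: signal is porphyrin accumulated inside mitochondria; lower ratio means ABCB6 inhibition with less porphyrin fluorescence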
KCC2 mod – modulates chloride dependent transport by human KCC2; Q9H2X9; KCC2 cells, thallium flux FluoZin-2 fluorescence; B-score of Tl+ flux slope (higher = more flux/activation; lower = inhibition) at 10 µM; 190,000 tested, 2.2% active;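 active = thallium flux slope and its plate-corrected score both differing from the plate sample mean at a set confidence after two filtering rounds, in either direction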;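 note: slope of fluorescence scaled to starting intensity during 10 to 20 s after thallium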
VATPase regulator – regulators of yeast V-ATPase proton transport. shares compounds with V-ATPase pH. S. cerevisiae pHLuorin cytosolic pH. response, % at 10 µM. 980 tested, 2% active; in the data active = response above about 24%
Each line names hits and unclear results; the compound was inactive in the other large screens (follow-up assays come after a bar, where shown). The entries come from a sample that favours hits as a whole.

COc1ccccc1NC(=O)CCCCCN1C(=O)c2cccc([N+](=O)[O-])c2C1=O	none (no result: Dynein transport, KCC2 mod)
O=C1CC(O)(C(F)F)Oc2ccc3ccccc3c21 (stereo not given)	none
O=C(Cc1ccc([N+](=O)[O-])cc1)Nc1cccc(C(F)(F)F)c1	V-ATPase pH 12 | VATPase regulator inactive
O=C(CCC(=O)c1ccc(F)cc1)NCC1(N2CCCCC2)CCCCC1	none (no result: Dynein transport, pCIP destab, KCC2 mod) | VATPase regulator inactive
Cn1c2ccccc2c2nnc(SCC(=O)Nc3cccc(C(=O)O)c3)nc21	none (no result: Dynein transport, KCC2 mod)
Cc1cc(C)cc(-n2c(C)cc(/C=C3\C(=N)N4N=C(CC(C)C)SC4=NC3=O)c2C)c1	none
Cc1ccc(C(=O)CSc2nnc(-c3ccccc3)o2)cc1	none (no result: KCC2 mod) | VATPase regulator inactive
COC(CN(C(=O)CCl)C(C(=O)NC1CCCCC1)c1ccccc1C)OC (stereo not given)	none
CC(C)(C)c1ccc(N2C(=O)CSC2c2cccnc2)cc1 (stereo not given)	none
COc1ccc(-c2nnc(NC(=O)Cc3ccccc3)o2)cc1	none (no result: Dynein transport, KCC2 mod)
CCc1nn(CCCC(=O)NCc2ccccc2C)c(=O)c2cc3occc3n12	none (no result: Dynein transport, KCC2 mod)
Cc1ccc(C(=O)C2CCOC(C)(C)C2)cc1 (stereo not given)	V-ATPase pH 11.8 | VATPase regulator inactive
Cc1cc(C)n(CC(=O)Nc2ccccc2)n1	V-ATPase pH 11 | VATPase regulator inactive
CC(C)c1ccc(/C=N/n2c(COc3ccccc3)n[nH]c2=S)cc1	none (no result: Dynein transport, KCC2 mod)
O=C(CSc1nnc(-c2ccccc2)o1)N1CCCC1	none (no result: Dynein transport, KCC2 mod) | VATPase regulator inactive
COc1ccc(Cl)cc1N(CC(=O)NCCSc1ccccn1)S(=O)(=O)c1ccccc1	none (no result: Dynein transport, KCC2 mod)
O=C(Nc1ccccc1OC(F)F)c1ccccc1	V-ATPase pH 11 | VATPase regulator inactive
O=C/C(=C\Nc1ccc(Br)cc1)c1nc2ccccc2o1	V-ATPase pH 8.9 | VATPase regulator inactive
Cc1nn(-c2ccccc2)c(Cl)c1/C=C1\C(=O)N(C)C(=S)N1C	V-ATPase pH 47.2 | VATPase regulator inactive
CN1CCN(C2CC(=O)N(Cc3ccc(N4CCCC4=O)cc3)C2=O)CC1 (stereo not given)	V-ATPase pH 11 | VATPase regulator inactive
CCOC(=O)c1c(N)sc(C(=O)N(C)C)c1C	V-ATPase pH 15 | VATPase regulator inactive
CCCCn1c(N)c(N(CCOC)C(=O)CN(C)S(=O)(=O)c2ccc(C)cc2)c(=O)[nH]c1=O	none (no result: Dynein transport, pCIP destab, KCC2 mod)
CN(C)/C=C/c1onc(-c2c(Cl)cccc2Cl)c1C#N	none
CSc1ccccc1OCc1cc(C(=O)NCc2ccc(C)s2)no1	none (no result: Dynein transport, KCC2 mod)
CN(C)C(=S)Oc1ccccc1C1SCCS1	none (no result: Dynein transport, pCIP destab, KCC2 mod)
CCCNC(=O)COc1ccc(-c2nn(C)c(=O)c3ccccc23)cc1	none (no result: Dynein transport, KCC2 mod)
CCOC(=O)c1c(-n2cnnn2)sc2c1CCCC2	none
CCOC(=O)N=Nc1c(O)n(C)c2ccccc12	none | VATPase regulator inactive
CCOC(=O)CCCNC(=O)COC(=O)CCC(=O)c1ccc(F)cc1	none | VATPase regulator inactive
Cc1ccc(C)c(S(=O)(=O)N2CCN(CC(=O)NC(C)c3ccccc3)CC2)c1 (stereo not given)	none (no result: Dynein transport, pCIP destab, KCC2 mod)
O=C(CSc1nnc(-c2ccccc2)o1)NC(=O)Cc1ccccc1	none (no result: Dynein transport, pCIP destab, KCC2 mod) | VATPase regulator inactive
COc1ccccc1C(=O)N1CCN(C(=O)[C@H]2O[C@@H](n3ccc(=O)[nH]c3=O)[C@H](O)[C@@H]2O)CC1	none (no result: V-ATPase pH, Dynein transport, pCIP destab, KCC2 mod)
O=C(O)CSc1nnc(-c2ccccc2)o1	none | VATPase regulator inactive
CC1(C(=O)NS(=O)(=O)c2cccs2)CCN1C(=O)CC1CCCC1 (stereo not given)	none (no result: V-ATPase pH, Dynein transport, pCIP destab, KCC2 mod)
CCOC(=O)c1[nH]c2c(c1-c1ccccc1)C(=O)CC(c1ccc(OCC)cc1)C2 (stereo not given)	V-ATPase pH 11 | VATPase regulator inactive
Cc1ccnc(NS(=O)(=O)c2ccc(NC(=O)c3ccc(N4C(=O)CCC4=O)cc3)cc2)n1	V-ATPase pH 12 | VATPase regulator inactive
CC1CC(C)(C)NC(=S)N1CC(=O)NCc1ccc(F)cc1 (stereo not given)	V-ATPase pH 8.5 | VATPase regulator inactive
Cc1cnc(NC(=O)C2(c3ccccc3)CC2)s1	none
CC(C)Nc1nc(Cl)nc(Nc2ccccc2)n1	none (no result: Dynein transport, KCC2 mod)
COC(=O)c1[nH]c2c(c1C)C(=O)CC(c1cccc(OC)c1)C2 (stereo not given)	V-ATPase pH 13 (no result: Dynein transport, KCC2 mod) | VATPase regulator inactive
O=C1NC(=S)S/C1=C\c1coc2ccccc2c1=O	V-ATPase pH 52 (no result: KCC2 mod) | VATPase regulator inactive
O=C1NC(=S)N/C1=C/c1cccc2ccccc12	V-ATPase pH 9.1 (no result: Dynein transport, KCC2 mod) | VATPase regulator inactive
Brc1cc2c(cc1C1OCCCO1)OCO2	none (no result: Dynein transport, pCIP destab, KCC2 mod)
COC(=O)c1ccc(C(=O)NC(=S)Nc2nc3c(s2)CC(C)CC3)cc1 (stereo not given)	none
NC(=S)N/N=C1\CCSc2ccc(Cl)cc21	none
COc1ccc(N2CCN(c3nc(-c4cccs4)nc4ccccc34)CC2)cc1	none
COc1ccc(-c2csc3ncnc(N4CCN(S(=O)(=O)c5cccc(Br)c5)CC4)c23)cc1	none (no result: Dynein transport, pCIP destab, KCC2 mod)
Cc1n[nH]c(=S)n1Cc1ccccc1	V-ATPase pH 9.8 | VATPase regulator inactive
O=S(=O)(c1ccc(F)cc1)N1CCn2c(nc3ccccc32)C1	none (no result: KCC2 mod)
CCCCNC(=O)COC(=O)CCC(=O)c1ccc(F)cc1	none | VATPase regulator inactive
O=C(/C=C/c1ccc(Cl)c([N+](=O)[O-])c1)Nc1cccc(NC(=O)c2ccco2)c1	V-ATPase pH 8.8 (no result: KCC2 mod) | VATPase regulator inactive
O=C(NNc1nc2ccccc2s1)c1ccc(F)cc1	V-ATPase pH 5.8 | VATPase regulator inactive
Clc1ccc(CSC2=NCCCN2)cc1Cl	none | VATPase regulator inactive
COc1ccc(N2CCN(CCCNC(=O)C3CCC(CNc4nc(=S)[nH]c5ccccc45)CC3)CC2)cc1 (stereo not given)	none
CCOC(=O)c1c(C)[nH]c(C)c1S(=O)(=O)N(C)CC(=O)NCc1ccc(F)cc1	none (no result: Dynein transport, KCC2 mod)
Cc1cccc(C(=O)N(NC(=O)Oc2ccccc2)C(C)(C)C)c1	V-ATPase pH 6.9 | VATPase regulator inactive
COc1ccc(CNc2oc(COc3ccc(Cl)cc3)nc2C#N)cc1	none
CC1CCN(C(=O)CSc2ccc(-c3cccnc3)nn2)CC1	none (no result: Dynein transport, KCC2 mod)
OCCC1CN(Cc2ccccc2OC2CCCC2)CCN1Cc1ccsc1 (stereo not given)	V-ATPase pH 8.4 | VATPase regulator inactive
O=C(Nc1ccc(F)c(F)c1)C1CCN(S(=O)(=O)c2cccs2)CC1	V-ATPase pH 8.3 (no result: Dynein transport, pCIP destab, KCC2 mod) | VATPase regulator inactive
